# Laboratory results as given in ChEMBL document CHEMBL1129275, “Synthesis and in vitro and in vivo characteristics of an iodinated analogue of the beta-adrenoceptor antagonist carazolol” (J Med Chem, 1996).
# Experiments:
# Oryctolagus cuniculus [1] = assay: Biodistribution pattern of [123I]- ligand was evaluated in spleen of anesthetized rabbit after Intravenous injection of 50 uCi after 1 hr; type: ADME, organism-based; settings: in vivo
# Method in brief: (§1)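 Male New Zealand white rabbits (2.5–3.5 kg), anesthetized with xylazine 5 mg/kg plus ketamine 30 mg/kg im, given 50 µCi radioligand (specific activity >5000 Ci/mmol) iv via ear vein. Euthanized at set times by pentobarbital 200 mg/kg im, n = 3/time point. Organs removed and weighed, gamma-counted, decay/weight corrected; expressed as % ID x kg body weight/g tissue, mean ± SEM.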
# Oryctolagus cuniculus [2] = assay: Biodistribution pattern of [123I]- ligand was evaluated in blood of anesthetized rabbit after Intravenous injection of 50 uCi after 24 hr; type: ADME, organism-based; settings: in vivo
# Method in brief: (§2)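 Male New Zealand white rabbits, 2.5–3.5 kg, anesthetized with 5 mg/kg xylazine plus 30 mg/kg ketamine im. Each received 50 uCi radioligand (specific activity > 5000 Ci/mmol) iv via ear vein. Animals were killed with 200 mg/kg pentobarbital im at the set time. Blood was drawn by intracardiac puncture and organs weighed. Gamma counting was decay-corrected, expressed as %ID x kg body weight/g tissue, mean ± SEM, n = 3/time point.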
# Oryctolagus cuniculus [3] = assay: Cerebral biodistribution pattern of [123I]- ligand was evaluated in hypothalamus of anesthetized rabbit after Intravenous injection of 50 uCi after 1 hr; type: ADME, organism-based; settings: in vivo; method in brief: as §1
# Oryctolagus cuniculus [4] = assay: Biodistribution pattern of [123I]- ligand was evaluated in muscle of anesthetized rabbit after Intravenous injection of 50 uCi after 4 hr; type: ADME, organism-based, Muscle tissue; settings: in vivo; method in brief: as §2
# Oryctolagus cuniculus [5] = assay: Biodistribution pattern of [123I]- ligand was evaluated in liver of anesthetized rabbit after Intravenous injection of 50 uCi after 1 hr; type: ADME, organism-based; settings: in vivo; method in brief: as §2
# Oryctolagus cuniculus [6] = assay: Biodistribution pattern of [123I]- ligand was evaluated in left ventricular muscle of anesthetized rabbit after Intravenous injection of 50 uCi after 24 hr; type: ADME, organism-based, Muscle tissue; settings: in vivo; method in brief: as §2
# Oryctolagus cuniculus [7] = assay: Cerebral biodistribution pattern of [123I]- ligand was evaluated in cerebellum of anesthetized rabbit after Intravenous injection of 50 uCi after 30 min; type: ADME, organism-based; settings: in vivo, 0.5 h; method in brief: as §1
# Oryctolagus cuniculus [8] = assay: Biodistribution pattern of [123I]- ligand was evaluated in intestine of anesthetized rabbit after Intravenous injection of 50 uCi after 1 hr; type: ADME, organism-based; settings: in vivo; method in brief: as §2
# Oryctolagus cuniculus [9] = assay: Biodistribution pattern of [123I]- ligand was evaluated in lung of anesthetized rabbit after Intravenous injection of 50 uCi after 24 hr; type: ADME, organism-based; settings: in vivo; method in brief: as §2
# Oryctolagus cuniculus [10] = assay: Biodistribution pattern of [123I]- ligand was evaluated in liver of anesthetized rabbit after Intravenous injection of 50 uCi after 30 min; type: ADME, organism-based; settings: in vivo, 0.5 h; method in brief: as §2
# Oryctolagus cuniculus [11] = assay: Biodistribution pattern of [123I]- ligand was evaluated in muscle of anesthetized rabbit after Intravenous injection of 50 uCi after 5 min; type: ADME, organism-based, Muscle tissue; settings: in vivo; method in brief: as §1
# Oryctolagus cuniculus [12] = assay: Biodistribution pattern of [123I]- ligand was evaluated in right ventricular muscle of anesthetized rabbit after Intravenous injection of 50 uCi after 5 min; type: ADME, organism-based, Muscle tissue; settings: in vivo; method in brief: as §1
# Oryctolagus cuniculus [13] = assay: Biodistribution pattern of [123I]- ligand was evaluated in spleen of anesthetized rabbit after Intravenous injection of 50 uCi after 2 hr; type: ADME, organism-based; settings: in vivo; method in brief: as §1
# Oryctolagus cuniculus [14] = assay: Biodistribution pattern of [123I]- ligand was evaluated in intestine of anesthetized rabbit after Intravenous injection of 50 uCi after 6 hr; type: ADME, organism-based; settings: in vivo; method in brief: as §2
# Oryctolagus cuniculus [15] = assay: Cerebral biodistribution pattern of [123I]- ligand was evaluated in thalamus of anesthetized rabbit after Intravenous injection of 50 uCi after 4 hr; type: ADME, organism-based; settings: in vivo; method in brief: as §1
# Oryctolagus cuniculus [16] = assay: Biodistribution pattern of [123I]- ligand was evaluated in intestine of anesthetized rabbit after Intravenous injection of 50 uCi after 4 hr; type: ADME, organism-based; settings: in vivo; method in brief: as §2
# Oryctolagus cuniculus [17] = assay: Biodistribution pattern of [123I]- ligand was evaluated in right atrial muscle of anesthetized rabbit after Intravenous injection of 50 uCi after 1 hr; type: ADME, organism-based, Muscle tissue; settings: in vivo; method in brief: as §1
# Oryctolagus cuniculus [18] = assay: Biodistribution pattern of [123I]- ligand was evaluated in left ventricular muscle of anesthetized rabbit after Intravenous injection of 50 uCi after 1 hr; type: ADME, organism-based, Muscle tissue; settings: in vivo; method in brief: as §2
# Oryctolagus cuniculus [19] = assay: Cerebral biodistribution pattern of [123I]- ligand was evaluated in thalamus of anesthetized rabbit after Intravenous injection of 50 uCi after 2 hr; type: ADME, organism-based; settings: in vivo; method in brief: as §1
# Oryctolagus cuniculus [20] = assay: Cerebral biodistribution pattern of [123I]- ligand was evaluated in thalamus of anesthetized rabbit after Intravenous injection of 50 uCi after 24 hr; type: ADME, organism-based; settings: in vivo; method in brief: as §1
# Oryctolagus cuniculus [21] = assay: Biodistribution pattern of [123I]- ligand was evaluated in spleen of anesthetized rabbit after Intravenous injection of 50 uCi after 5 min; type: ADME, organism-based; settings: in vivo; method in brief: as §1
# Oryctolagus cuniculus [22] = assay: Biodistribution pattern of [123I]- ligand was evaluated in lung of anesthetized rabbit after Intravenous injection of 50 uCi after 6 hr; type: ADME, organism-based; settings: in vivo; method in brief: as §2
# Oryctolagus cuniculus [23] = assay: Cerebral biodistribution pattern of [123I]- ligand was evaluated in hypothalamus of anesthetized rabbit after Intravenous injection of 50 uCi after 24 hr; type: ADME, organism-based; settings: in vivo; method in brief: as §1
# Oryctolagus cuniculus [24] = assay: Biodistribution pattern of [123I]- ligand was evaluated in left atrial muscle of anesthetized rabbit after Intravenous injection of 50 uCi after 4 hr; type: ADME, organism-based, Muscle tissue; settings: in vivo; method in brief: as §2
# Oryctolagus cuniculus [25] = assay: Biodistribution pattern of [123I]- ligand was evaluated in fat of anesthetized rabbit after Intravenous injection of 50 uCi after 1 hr; type: ADME, organism-based, Adipose tissue; settings: in vivo; method in brief: as §2
# Oryctolagus cuniculus [26] = assay: Biodistribution pattern of [123I]- ligand was evaluated in right ventricular muscle of anesthetized rabbit after Intravenous injection of 50 uCi after 24 hr; type: ADME, organism-based, Muscle tissue; settings: in vivo; method in brief: as §1
# Oryctolagus cuniculus [27] = assay: Biodistribution pattern of [123I]- ligand was evaluated in liver of anesthetized rabbit after Intravenous injection of 50 uCi after 2 hr; type: ADME, organism-based; settings: in vivo; method in brief: as §2
# Oryctolagus cuniculus [28] = assay: Cerebral biodistribution pattern of [123I]- ligand was evaluated in thalamus of anesthetized rabbit after Intravenous injection of 50 uCi after 6 hr; type: ADME, organism-based; settings: in vivo
# Method in brief: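 Male New Zealand white rabbits (2.5–3.5 kg) anesthetized with xylazine 5 mg/kg plus ketamine 30 mg/kg im; 50 uCi radioligand (specific activity > 5000 Ci/mmol) given iv via ear vein. Euthanized by pentobarbital 200 mg/kg im at set times up to 24 h (n = 3/time point). Brain regions weighed and gamma-counted, decay-corrected, expressed as % ID x kg body weight/g tissue, mean ± SEM.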
# Oryctolagus cuniculus [29] = assay: Biodistribution pattern of [123I]- ligand was evaluated in liver of anesthetized rabbit after Intravenous injection of 50 uCi after 6 hr; type: ADME, organism-based; settings: in vivo; method in brief: as §2
# Oryctolagus cuniculus [30] = assay: Biodistribution pattern of [123I]- ligand was evaluated in right ventricular muscle of anesthetized rabbit after Intravenous injection of 50 uCi after 2 hr; type: ADME, organism-based, Muscle tissue; settings: in vivo; method in brief: as §1
# Oryctolagus cuniculus [31] = assay: Biodistribution pattern of [123I]- ligand was evaluated in right atrial muscle of anesthetized rabbit after Intravenous injection of 50 uCi after 6 hr; type: ADME, organism-based, Muscle tissue; settings: in vivo; method in brief: as §1
# Oryctolagus cuniculus [32] = assay: Biodistribution pattern of [123I]- ligand was evaluated in blood of anesthetized rabbit after Intravenous injection of 50 uCi after 4 hr; type: ADME, organism-based; settings: in vivo; method in brief: as §2
# Oryctolagus cuniculus [33] = assay: Biodistribution pattern of [123I]- ligand was evaluated in kidney of anesthetized rabbit after Intravenous injection of 50 uCi after 6 hr; type: ADME, organism-based; settings: in vivo; method in brief: as §2
# Oryctolagus cuniculus [34] = assay: Biodistribution pattern of [123I]- ligand was evaluated in blood of anesthetized rabbit after Intravenous injection of 50 uCi after 6 hr; type: ADME, organism-based; settings: in vivo; method in brief: as §2
# Oryctolagus cuniculus [35] = assay: Cerebral biodistribution pattern of [123I]- ligand was evaluated in pituitary gland of anesthetized rabbit after Intravenous injection of 50 uCi after 24 hr; type: ADME, organism-based; settings: in vivo; method in brief: as §1
# Oryctolagus cuniculus [36] = assay: Cerebral biodistribution pattern of [123I]- ligand was evaluated in striatum of anesthetized rabbit after Intravenous injection of 50 uCi after 1 hr; type: ADME, organism-based; settings: in vivo; method in brief: as §1
smiles,measurement,setting,value
CC(C)(/C=C/I)NC[C@H](O)COc1cccc2[nH]c3ccccc3c12,ID x kg of body weight/g of tissue,Oryctolagus cuniculus [1],0.28%
same,ID x kg of body weight/g of tissue,Oryctolagus cuniculus [2],0.01%
same,ID x kg of body weight/g of tissue,Oryctolagus cuniculus [3],0.06%
same,ID x kg of body weight/g of tissue,Oryctolagus cuniculus [4],0.04%
same,ID x kg of body weight/g of tissue,Oryctolagus cuniculus [5],0.13%
same,ID x kg of body weight/g of tissue,Oryctolagus cuniculus [6],0.02%
same,ID x kg of body weight/g of tissue,Oryctolagus cuniculus [7],< 0.15%
same,ID x kg of body weight/g of tissue,Oryctolagus cuniculus [8],0.1%
same,ID x kg of body weight/g of tissue,Oryctolagus cuniculus [9],0.18%
same,ID x kg of body weight/g of tissue,Oryctolagus cuniculus [10],0.19%
same,ID x kg of body weight/g of tissue,Oryctolagus cuniculus [11],0.08%
same,ID x kg of body weight/g of tissue,Oryctolagus cuniculus [12],0.43%
same,ID x kg of body weight/g of tissue,Oryctolagus cuniculus [13],0.22%
same,ID x kg of body weight/g of tissue,Oryctolagus cuniculus [14],0.05%
same,ID x kg of body weight/g of tissue,Oryctolagus cuniculus [15],0.03%
same,ID x kg of body weight/g of tissue,Oryctolagus cuniculus [16],0.06%
same,ID x kg of body weight/g of tissue,Oryctolagus cuniculus [17],< 0.13%
same,ID x kg of body weight/g of tissue,Oryctolagus cuniculus [18],0.2%
same,ID x kg of body weight/g of tissue,Oryctolagus cuniculus [19],0.05%
same,ID x kg of body weight/g of tissue,Oryctolagus cuniculus [20],0.02%
same,ID x kg of body weight/g of tissue,Oryctolagus cuniculus [21],0.39%
same,ID x kg of body weight/g of tissue,Oryctolagus cuniculus [22],0.71%
same,ID x kg of body weight/g of tissue,Oryctolagus cuniculus [23],0.02%
same,ID x kg of body weight/g of tissue,Oryctolagus cuniculus [24],0.11%
same,ID x kg of body weight/g of tissue,Oryctolagus cuniculus [25],0.06%
same,ID x kg of body weight/g of tissue,Oryctolagus cuniculus [26],0.02%
same,ID x kg of body weight/g of tissue,Oryctolagus cuniculus [27],0.09%
same,ID x kg of body weight/g of tissue,Oryctolagus cuniculus [28],0.03%
same,ID x kg of body weight/g of tissue,Oryctolagus cuniculus [29],0.03%
same,ID x kg of body weight/g of tissue,Oryctolagus cuniculus [30],0.18%
same,ID x kg of body weight/g of tissue,Oryctolagus cuniculus [31],0.07%
same,ID x kg of body weight/g of tissue,Oryctolagus cuniculus [32],0.01%
same,ID x kg of body weight/g of tissue,Oryctolagus cuniculus [33],0.04%
same,ID x kg of body weight/g of tissue,Oryctolagus cuniculus [34],0.01%
same,ID x kg of body weight/g of tissue,Oryctolagus cuniculus [35],0.03%
same,ID x kg of body weight/g of tissue,Oryctolagus cuniculus [36],0.07%
